Test results taken from ChEMBL document CHEMBL2407064 (J Med Chem, 2013).
Calls of active or inactive are those of the source. The rule behind the calls is not given here.

Experiments:
[1] = target: T1, Neuronal acetylcholine receptor; alpha3/alpha6/beta2/beta3 (Homo sapiens, UniProt P17787+P32297+Q05901+Q15825); assay: Agonist activity at human alpha6/alpha3beta2beta3 nAChR expressed in human SHEP1 cells assessed as stimulation of 86Rb+ ion efflux after 5 mins by liquid scintillation counting analysis; assay type: cell-based
T1 sequence (P17787 whole entry): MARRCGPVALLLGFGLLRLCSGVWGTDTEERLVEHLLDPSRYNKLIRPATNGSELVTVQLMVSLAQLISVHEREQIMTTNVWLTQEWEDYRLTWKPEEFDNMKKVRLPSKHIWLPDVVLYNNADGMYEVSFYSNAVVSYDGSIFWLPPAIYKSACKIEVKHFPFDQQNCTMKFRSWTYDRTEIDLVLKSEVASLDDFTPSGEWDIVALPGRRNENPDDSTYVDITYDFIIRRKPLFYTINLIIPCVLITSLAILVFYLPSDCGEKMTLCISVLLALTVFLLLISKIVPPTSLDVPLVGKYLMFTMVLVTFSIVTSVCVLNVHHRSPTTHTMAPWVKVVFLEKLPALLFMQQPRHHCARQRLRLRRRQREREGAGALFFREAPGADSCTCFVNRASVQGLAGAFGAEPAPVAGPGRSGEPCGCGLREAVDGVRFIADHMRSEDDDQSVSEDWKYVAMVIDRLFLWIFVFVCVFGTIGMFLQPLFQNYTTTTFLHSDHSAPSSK
T1 sequence (P32297 whole entry): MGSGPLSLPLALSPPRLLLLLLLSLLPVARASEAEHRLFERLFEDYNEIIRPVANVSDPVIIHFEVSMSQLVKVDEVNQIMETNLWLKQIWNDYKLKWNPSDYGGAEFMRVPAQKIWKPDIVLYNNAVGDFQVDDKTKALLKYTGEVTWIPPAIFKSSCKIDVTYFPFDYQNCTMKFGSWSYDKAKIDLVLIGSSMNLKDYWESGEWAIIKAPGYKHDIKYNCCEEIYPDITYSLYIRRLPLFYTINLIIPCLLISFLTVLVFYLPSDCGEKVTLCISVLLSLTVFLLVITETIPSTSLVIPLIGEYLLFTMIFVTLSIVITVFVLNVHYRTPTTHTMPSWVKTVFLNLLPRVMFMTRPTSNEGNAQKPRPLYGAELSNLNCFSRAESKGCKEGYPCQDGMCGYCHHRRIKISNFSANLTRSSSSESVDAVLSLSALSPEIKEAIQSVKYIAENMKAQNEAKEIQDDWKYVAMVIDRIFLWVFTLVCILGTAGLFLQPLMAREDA
T1 sequence (Q15825 whole entry): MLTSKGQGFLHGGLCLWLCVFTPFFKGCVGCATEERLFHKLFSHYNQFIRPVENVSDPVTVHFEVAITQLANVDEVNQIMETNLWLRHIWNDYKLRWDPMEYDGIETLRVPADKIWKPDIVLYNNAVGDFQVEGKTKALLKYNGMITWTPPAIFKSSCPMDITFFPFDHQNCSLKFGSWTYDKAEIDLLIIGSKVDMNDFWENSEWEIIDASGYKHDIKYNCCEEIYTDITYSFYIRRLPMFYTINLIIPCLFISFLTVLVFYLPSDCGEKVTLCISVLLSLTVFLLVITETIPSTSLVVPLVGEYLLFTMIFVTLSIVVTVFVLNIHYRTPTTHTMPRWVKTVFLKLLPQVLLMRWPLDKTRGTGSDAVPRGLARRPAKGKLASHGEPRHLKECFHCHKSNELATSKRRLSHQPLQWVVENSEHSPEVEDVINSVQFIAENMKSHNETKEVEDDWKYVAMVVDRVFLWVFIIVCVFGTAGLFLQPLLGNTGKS
T1 sequence (Q05901 whole entry): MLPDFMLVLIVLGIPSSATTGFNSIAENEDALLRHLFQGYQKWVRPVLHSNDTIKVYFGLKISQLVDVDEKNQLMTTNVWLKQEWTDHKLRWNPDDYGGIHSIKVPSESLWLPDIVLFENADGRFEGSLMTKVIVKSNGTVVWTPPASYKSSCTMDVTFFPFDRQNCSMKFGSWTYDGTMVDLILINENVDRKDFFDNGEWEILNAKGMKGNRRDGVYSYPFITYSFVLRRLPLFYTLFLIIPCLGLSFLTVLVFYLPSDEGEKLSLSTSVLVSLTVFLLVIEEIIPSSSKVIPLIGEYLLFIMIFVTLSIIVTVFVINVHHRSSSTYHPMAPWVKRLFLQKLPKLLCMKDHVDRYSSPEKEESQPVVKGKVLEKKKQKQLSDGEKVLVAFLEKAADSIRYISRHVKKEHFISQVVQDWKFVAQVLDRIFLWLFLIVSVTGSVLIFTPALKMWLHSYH

[2] = target: T1, Neuronal acetylcholine receptor; alpha3/alpha6/beta2/beta3; assay: Antagonist activity at human alpha6/alpha3beta2beta3 nAChR expressed in human SHEP1 cells assessed as inhibition of carbamylcholine-induced 86Rb+ ion efflux preincubated for 10 mins by liquid scintillation counting analysis; assay type: cell-based
[3] = target: T2, Acetylcholine receptor; alpha1/beta1/delta/gamma (Homo sapiens) (UniProt P02708+P07510+P11230+Q07001); assay: Antagonist activity at alpha1beta1gammadelta nAChR in human TE671/RD cells assessed as inhibition of carbamylcholine-induced 86Rb+ ion efflux preincubated for 10 mins by liquid scintillation counting analysis; assay type: cell-based
[4] = target: T2, Acetylcholine receptor; alpha1/beta1/delta/gamma (Homo sapiens); assay: Agonist activity at alpha1beta1gammadelta nAChR in human TE671/RD cells assessed as stimulation of 86Rb+ ion efflux after 5 mins by liquid scintillation counting analysis; assay type: cell-based
Procedure, shortened: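 Human TE671/RD cells, which natively express muscle-type α1β1γδ nAChRs, maintained at low passage (1–26) and split 1/300 weekly. 86Rb+ efflux. Agonism given as EC50 with efficacy normalized to carbamylcholine.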

[5] = tested on: Mus musculus; assay: Antidepressant-like activity in BALB/cJ mouse assessed as decrease in immobility time at 1 to 10 mg/kg, ip administered 30 mins before test measured for 6 mins by forced swimming test; assay type: functional, organism-based
Procedure, shortened: (§1)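 Male BALB/cJ mice, 8–10 weeks old. Drugs dissolved in water and given i.p. or orally at 10 ml/kg, 30 min before the trial. Sertraline 20 mg/kg was the positive control. Each mouse was placed in a glass cylinder with 12 cm of 23 ± 1 °C water, and immobility (floating) was timed over a 6 min trial. ANOVA with Fisher's LSD; n = 9–10/group.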

[6] = tested on: Mus musculus; assay: Antidepressant-like activity in BALB/cJ mouse assessed as decrease in immobility time at 20 mg/kg, ip administered 30 mins before test measured for 6 mins by forced swimming test; assay type: functional, organism-based; design: dose 20 mg/kg; procedure, shortened: as §1
[7] = tested on: Mus musculus; assay: Toxicity in BALB/cJ mouse assessed as sedative effect at 5 mg/kg, ip; assay type: organism-based; design: dose 5 mg/kg, route intraperitoneal; details: in vivo
[8] = tested on: Mus musculus; assay: Toxicity in BALB/cJ mouse assessed as occurrence of tremor at 5 mg/kg, ip; assay type: organism-based; design: dose 5 mg/kg, route intraperitoneal; details: in vivo
[9] = tested on: Mus musculus; assay: Toxicity in BALB/cJ mouse assessed as mortality at 10 mg/kg, ip; assay type: organism-based; design: dose 10 mg/kg, route intraperitoneal; details: in vivo
[10] = target: CYP2D6 (Homo sapiens, UniProt P10635); assay: Inhibition of CYP2D6 (unknown origin) at 10 uM relative to control; assay type: ADME
Chain of CYP2D6 (P10635 whole entry, canonical isoform): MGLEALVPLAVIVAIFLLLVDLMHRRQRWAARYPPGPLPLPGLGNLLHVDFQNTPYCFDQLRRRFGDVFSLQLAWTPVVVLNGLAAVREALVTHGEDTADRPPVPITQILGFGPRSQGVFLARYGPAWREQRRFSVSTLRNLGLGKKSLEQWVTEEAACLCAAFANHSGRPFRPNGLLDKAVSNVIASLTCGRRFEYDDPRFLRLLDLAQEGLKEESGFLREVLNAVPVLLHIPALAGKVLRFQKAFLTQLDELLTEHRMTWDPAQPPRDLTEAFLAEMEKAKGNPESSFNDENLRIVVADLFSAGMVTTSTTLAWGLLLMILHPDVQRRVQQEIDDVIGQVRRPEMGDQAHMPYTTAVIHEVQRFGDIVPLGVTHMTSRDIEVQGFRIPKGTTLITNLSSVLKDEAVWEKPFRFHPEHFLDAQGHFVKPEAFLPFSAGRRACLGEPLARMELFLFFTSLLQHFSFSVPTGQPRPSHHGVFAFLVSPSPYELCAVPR
Procedure, shortened: (§2)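 Inhibition of CYP1A, CYP2C9, CYP2C19, CYP2D6 and CYP3A isoforms measured in the presence of 10 μM test compound, expressed as percent inhibition.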

[11] = tested on: Salmonella typhimurium; assay: Genotoxicity in Salmonella typhimurium TA98 at 5 to 100 uM by Ames test in presence of liver S9 fraction; assay type: toxicity, organism-based; details: salmonella enterica subsp. enterica serovar typhimurium, s9, 100 µM
Procedure, shortened: (§3)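 Bacterial reverse mutation (Ames) test in TA98, TA100, TA1535 and TA1537 strains, with and without liver S9 metabolic activation. Test concentrations 5, 10, 50 and 100 μM.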

[12] = tested on: Salmonella typhimurium; assay: Genotoxicity in Salmonella typhimurium TA1537 at 5 to 100 uM by Ames test; assay type: toxicity, organism-based; details: salmonella enterica subsp. enterica serovar typhimurium; procedure, shortened: as §3
[13] = target: CYP2C9 (Homo sapiens, UniProt P11712); assay: Inhibition of CYP2C9 (unknown origin) at 10 uM relative to control; assay type: ADME; procedure, shortened: as §2
[14] = Metabolic stability in human liver microsomes assessed as compound remaining at 0.1 uM after 1 hr; assay type: ADME, Microsome; details: read-out: Stability
Procedure, shortened: (§4)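 Human or CD-1 mouse liver microsomes incubated with 0.1 μM test compound for 1 h. Percent parent compound remaining unchanged was measured.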

[15] = target: T3, hERG (KCNH2) (Homo sapiens, UniProt Q12809); assay: Inhibition of human ERG at 1 uM relative to control
T3 sequence (Q12809 whole entry): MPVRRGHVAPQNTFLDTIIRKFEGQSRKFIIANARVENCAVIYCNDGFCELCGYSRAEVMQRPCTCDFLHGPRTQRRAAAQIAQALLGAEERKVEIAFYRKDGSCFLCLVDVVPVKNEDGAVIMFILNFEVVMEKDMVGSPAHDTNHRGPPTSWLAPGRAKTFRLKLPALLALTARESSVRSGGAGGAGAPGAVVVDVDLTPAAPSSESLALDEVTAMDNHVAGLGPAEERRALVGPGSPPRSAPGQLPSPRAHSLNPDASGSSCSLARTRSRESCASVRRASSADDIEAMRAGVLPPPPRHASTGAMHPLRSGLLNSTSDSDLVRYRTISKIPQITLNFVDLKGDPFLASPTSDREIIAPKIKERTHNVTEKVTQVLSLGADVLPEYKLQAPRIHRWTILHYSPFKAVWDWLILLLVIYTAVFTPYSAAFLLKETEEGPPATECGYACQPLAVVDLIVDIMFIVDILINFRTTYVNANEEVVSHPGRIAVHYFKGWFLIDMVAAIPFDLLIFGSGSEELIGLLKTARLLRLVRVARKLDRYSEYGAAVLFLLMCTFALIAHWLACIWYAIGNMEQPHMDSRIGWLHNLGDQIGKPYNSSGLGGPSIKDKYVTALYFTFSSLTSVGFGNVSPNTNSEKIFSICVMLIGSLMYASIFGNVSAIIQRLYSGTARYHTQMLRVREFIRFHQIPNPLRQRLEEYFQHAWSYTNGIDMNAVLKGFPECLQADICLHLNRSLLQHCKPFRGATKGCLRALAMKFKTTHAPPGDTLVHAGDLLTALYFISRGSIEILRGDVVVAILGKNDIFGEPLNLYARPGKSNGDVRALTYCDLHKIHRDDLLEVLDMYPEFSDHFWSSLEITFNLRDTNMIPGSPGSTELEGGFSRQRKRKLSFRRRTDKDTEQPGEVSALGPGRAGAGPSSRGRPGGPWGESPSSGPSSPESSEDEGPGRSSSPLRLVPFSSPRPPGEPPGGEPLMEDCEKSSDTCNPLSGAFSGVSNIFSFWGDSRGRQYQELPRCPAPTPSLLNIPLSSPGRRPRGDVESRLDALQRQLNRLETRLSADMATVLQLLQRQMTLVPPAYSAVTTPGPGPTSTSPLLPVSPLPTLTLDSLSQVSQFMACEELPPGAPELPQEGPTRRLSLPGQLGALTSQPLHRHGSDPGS
Procedure, shortened: (§5)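 Human ERG inhibition tested at three concentrations (0.1, 1 and 10 μM), expressed as percent inhibition.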

[16] = tested on: Caco-2; assay: Permeability from basolateral to apical side in human Caco2 cells at pH 7.4; assay type: ADME, cell-based; details: caco-2, pH 7.4
Procedure, shortened: (§6)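 Bidirectional Caco-2 monolayer permeability, apical-to-basolateral and basolateral-to-apical, at pH 7.4 on both sides. Run with and without the P-gp inhibitor verapamil. Apparent permeability given in cm/s.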

[17] = target: CYP2C19 (Homo sapiens, UniProt P33261); assay: Inhibition of CYP2C19 (unknown origin) at 10 uM relative to control; assay type: ADME; procedure, shortened: as §2
Chain of CYP2C19 (P33261 whole entry): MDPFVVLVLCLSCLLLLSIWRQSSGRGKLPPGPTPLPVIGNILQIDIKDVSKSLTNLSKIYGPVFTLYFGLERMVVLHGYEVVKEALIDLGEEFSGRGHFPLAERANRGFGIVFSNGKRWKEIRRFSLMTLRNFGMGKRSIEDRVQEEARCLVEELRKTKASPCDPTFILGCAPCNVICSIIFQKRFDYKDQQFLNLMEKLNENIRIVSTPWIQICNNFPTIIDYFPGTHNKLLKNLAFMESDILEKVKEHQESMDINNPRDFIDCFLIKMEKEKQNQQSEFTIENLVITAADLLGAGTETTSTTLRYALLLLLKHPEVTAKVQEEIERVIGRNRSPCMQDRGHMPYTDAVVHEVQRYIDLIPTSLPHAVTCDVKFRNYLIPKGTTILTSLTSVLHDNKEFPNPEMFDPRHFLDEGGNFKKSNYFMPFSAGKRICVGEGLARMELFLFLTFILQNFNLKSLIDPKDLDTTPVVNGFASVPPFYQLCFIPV

[18] = tested on: Salmonella typhimurium; assay: Genotoxicity in Salmonella typhimurium TA1535 at 5 to 100 uM by Ames test in presence of liver S9 fraction; assay type: toxicity, organism-based; details: salmonella enterica subsp. enterica serovar typhimurium, s9, 100 µM; procedure, shortened: as §3
[19] = Metabolic stability in CD-1 mouse liver microsomes assessed as compound remaining at 0.1 uM after 1 hr; assay type: ADME, Microsome; details: CD-1, liver microsomes; read-out: Stability; procedure, shortened: as §4
[20] = tested on: Salmonella typhimurium; assay: Genotoxicity in Salmonella typhimurium TA1535 at 5 to 100 uM by Ames test; assay type: toxicity, organism-based; details: salmonella enterica subsp. enterica serovar typhimurium; procedure, shortened: as §3
[21] = tested on: Salmonella typhimurium; assay: Genotoxicity in Salmonella typhimurium TA98 at 5 to 100 uM by Ames test; assay type: toxicity, organism-based; details: salmonella enterica subsp. enterica serovar typhimurium; procedure, shortened: as §3
[22] = tested on: Plasma; assay: Plasma protein binding in human at 10 uM; assay type: ADME, cell-free
Procedure, shortened: (§7)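 Plasma protein binding measured in human and CD-1 mouse plasma at 10 μM test compound, given as percent bound.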

[23] = tested on: Caco-2; assay: Permeability from apical to basolateral side in human Caco2 cells at pH 7.4; assay type: ADME, cell-based; details: caco-2, pH 7.4; procedure, shortened: as §6
[24] = tested on: CYP3A; assay: Inhibition of CYP3A (unknown origin) at 10 uM relative to control; assay type: ADME; details: human; procedure, shortened: as §2
[25] = target: T3, hERG (KCNH2); assay: Inhibition of human ERG at 10 uM relative to control; procedure, shortened: as §5
[26] = Metabolic stability in human hepatocytes assessed as compound remaining at 1 uM after 2 hrs; assay type: ADME, cell-based, Hepatocyte; details: read-out: Stability
Procedure, shortened: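 Cryopreserved human hepatocytes incubated with 1 μM test compound for 2 h. Percent parent compound remaining unchanged was measured.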

[27] = Chemical stability of the compound at room temperature; assay type: physicochemical
[28] = tested on: Salmonella typhimurium; assay: Genotoxicity in Salmonella typhimurium TA100 at 5 to 100 uM by Ames test; assay type: toxicity, organism-based; details: salmonella enterica subsp. enterica serovar typhimurium; procedure, shortened: as §3
[29] = target: T4, Neuronal acetylcholine receptor; alpha4/beta2 (Homo sapiens, UniProt P17787+P43681); assay: Antagonist activity at human alpha4beta2 nACHR expressed in human SHEP1 cells assessed as inhibition of carbamylcholine-induced 86Rb+ ion efflux preincubated for 10 mins by liquid scintillation counting analysis; assay type: cell-based
T4 sequence (P17787 whole entry): as the sequence (P17787 whole entry) above
T4 sequence (P43681 whole entry): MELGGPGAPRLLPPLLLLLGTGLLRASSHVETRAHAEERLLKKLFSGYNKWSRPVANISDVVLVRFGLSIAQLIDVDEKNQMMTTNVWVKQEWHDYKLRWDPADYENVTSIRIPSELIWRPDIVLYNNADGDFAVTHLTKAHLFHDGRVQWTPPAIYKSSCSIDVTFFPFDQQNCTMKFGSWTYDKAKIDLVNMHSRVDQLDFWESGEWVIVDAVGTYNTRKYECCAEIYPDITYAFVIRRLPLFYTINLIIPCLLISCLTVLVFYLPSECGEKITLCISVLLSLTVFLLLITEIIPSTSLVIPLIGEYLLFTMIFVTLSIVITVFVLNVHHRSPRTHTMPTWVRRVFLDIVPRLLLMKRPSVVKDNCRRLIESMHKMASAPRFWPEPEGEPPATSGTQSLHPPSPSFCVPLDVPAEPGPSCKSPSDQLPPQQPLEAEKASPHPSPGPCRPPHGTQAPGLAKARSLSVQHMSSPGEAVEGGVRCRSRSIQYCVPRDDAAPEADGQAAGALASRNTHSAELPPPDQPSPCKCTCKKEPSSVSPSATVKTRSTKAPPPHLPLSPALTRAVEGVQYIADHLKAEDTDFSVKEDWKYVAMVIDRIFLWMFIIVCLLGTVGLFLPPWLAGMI

[30] = target: T4, Neuronal acetylcholine receptor; alpha4/beta2; assay: Agonist activity at human alpha4beta2 nACHR expressed in human SHEP1 cells assessed as stimulation of 86Rb+ ion efflux after 5 mins by liquid scintillation counting analysis; assay type: cell-based
[31] = target: T3, hERG (KCNH2); assay: Inhibition of human ERG at 0.1 uM relative to control; procedure, shortened: as §5
[32] = tested on: Plasma; assay: Plasma protein binding in CD-1 mouse at 10 uM; assay type: ADME, cell-free; procedure, shortened: as §7
[33] = tested on: Salmonella typhimurium; assay: Genotoxicity in Salmonella typhimurium TA1537 at 5 to 10 uM by Ames test in presence of liver S9 fraction; assay type: toxicity, organism-based; details: salmonella enterica subsp. enterica serovar typhimurium, s9, 10 µM
[34] = tested on: Salmonella typhimurium; assay: Genotoxicity in Salmonella typhimurium TA1537 at 50 to 100 uM by Ames test in presence of liver S9 fraction; assay type: toxicity, organism-based; details: salmonella enterica subsp. enterica serovar typhimurium, s9, 100 µM; procedure, shortened: as §3
[35] = tested on: Salmonella typhimurium; assay: Genotoxicity in Salmonella typhimurium TA100 at 5 to 100 uM by Ames test in presence of liver S9 fraction; assay type: toxicity, organism-based; details: salmonella enterica subsp. enterica serovar typhimurium, s9, 100 µM; procedure, shortened: as §3
[36] = tested on: Mus musculus; assay: Antidepressant-like activity in BALB/cJ mouse assessed as decrease in immobility time at 1 mg/kg, po administered 30 mins before test measured for 6 mins by forced swimming test; assay type: functional, organism-based; design: dose 1 mg/kg; procedure, shortened: as §1
[37] = tested on: Mus musculus; assay: Antidepressant-like activity in BALB/cJ mouse assessed as decrease in immobility time at 1 mg/kg, ip administered 30 mins before test measured for 6 mins by forced swimming test; assay type: functional, organism-based; design: dose 1 mg/kg; procedure, shortened: as §1
[38] = tested on: Salmonella typhimurium; assay: Genotoxicity in Salmonella typhimurium TA1537 up to 3 x 10^5 uM by Ames test; assay type: toxicity, organism-based; details: salmonella enterica subsp. enterica serovar typhimurium
[39] = tested on: Salmonella typhimurium; assay: Genotoxicity in Salmonella typhimurium TA1537 up to 3 x 10^5 uM by Ames test in presence of liver S9 fraction; assay type: toxicity, organism-based; details: salmonella enterica subsp. enterica serovar typhimurium

COCC[C@H]1C[C@@H]1c1cncc(OC[C@@H]2CCN2)c1
EC50 [1]: 7.4 nM
IC50 [2]: 9.7 nM

COCC[C@H]1C[C@@H]1c1cncc(OC[C@@H]2CCCN2)c1
inhibition [3]: inactive
EC50 [1]: 51.5 nM
IC50 [2]: 223 nM
Activity [4]: Active
Activity [5]: inactive

CN[C@H]1CC[C@@H](c2ccc(Cl)c(Cl)c2)c2ccccc21
Activity [6]: Active

COCC[C@H]1C[C@@H]1c1cncc(OC[C@H]2CCNC2)c1.O=C(O)C(F)(F)F (single isomer, unassigned)
inhibition [3]: inactive
Activity [4]: Active
Activity [7]: Toxic
Activity [8]: Toxic
Activity [9]: Toxic

COCC[C@H]1C[C@@H]1c1cncc(OC[C@@H]2CCCN2C)c1.O=C(O)C(F)(F)F
inhibition at 10 µM [10]: 44%
Activity [11]: Non-toxic
EC50 [1]: 9 nM
Activity [12]: Non-toxic
IC50 [2]: 23.9 nM
inhibition at 10 µM [13]: 30%
remaining at 1 h, 0.1 µM [14]: 103%
inhibition at 1 µM [15]: 7%
permeability [16]: 18.4 ×10⁻⁶ cm/s
inhibition at 10 µM [17]: 21%
Activity [18]: Non-toxic
remaining at 1 h, 0.1 µM [19]: 90.1%
Activity [20]: Non-toxic
Activity [21]: Non-toxic
PPB [22]: 31%
permeability [23]: 90.9 ×10⁻⁶ cm/s
inhibition at 10 µM [24]: 10%
inhibition at 10 µM [25]: 23%
remaining at 2 h, 1 µM [26]: 85.7%
Stability [27]: Stable
Activity [28]: Non-toxic
IC50 [29]: 20 nM
EC50 [30]: 14.4 nM
inhibition at 0.1 µM [31]: 4%
PPB [32]: 11%
Activity [33]: Non-toxic
Activity [34]: Toxic
Activity [35]: Non-toxic

COCC[C@H]1C[C@@H]1c1cncc(OC[C@@H]2CCCN2C)c1
inhibition [3]: inactive
Activity [36]: Active
Activity [4]: Active
Activity [37]: Active

COCC[C@H]1C[C@@H]1c1cncc(OC[C@@H]2CCCN2C)c1.O=C(O)C(O)C(O)C(=O)O
Activity [38]: Non-toxic
Activity [39]: Non-toxic
